Shown are actives, neighbours in structure and some others; about 1.8% of the full set was active somewhere.
DDE Tn6 FP inh – inhibitors of Tn6 peptide binding to human fibrin DD(E) | inhibition, % at 8.3 µM | hit rate 0.21% among 370,000 | AID 720509 | Fibrin DD(E) TRITC-Tn6 fluorescence polarization displacement | P02675;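 active = inhibition above a per-campaign cutoff: mean of compounds within control limits plus 3 SD, cut at about 15% in these data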;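 note: 0% = median of all compound wells on the plate and 100% = blocking peptide control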
Target sequence (P02675 whole entry, looked up): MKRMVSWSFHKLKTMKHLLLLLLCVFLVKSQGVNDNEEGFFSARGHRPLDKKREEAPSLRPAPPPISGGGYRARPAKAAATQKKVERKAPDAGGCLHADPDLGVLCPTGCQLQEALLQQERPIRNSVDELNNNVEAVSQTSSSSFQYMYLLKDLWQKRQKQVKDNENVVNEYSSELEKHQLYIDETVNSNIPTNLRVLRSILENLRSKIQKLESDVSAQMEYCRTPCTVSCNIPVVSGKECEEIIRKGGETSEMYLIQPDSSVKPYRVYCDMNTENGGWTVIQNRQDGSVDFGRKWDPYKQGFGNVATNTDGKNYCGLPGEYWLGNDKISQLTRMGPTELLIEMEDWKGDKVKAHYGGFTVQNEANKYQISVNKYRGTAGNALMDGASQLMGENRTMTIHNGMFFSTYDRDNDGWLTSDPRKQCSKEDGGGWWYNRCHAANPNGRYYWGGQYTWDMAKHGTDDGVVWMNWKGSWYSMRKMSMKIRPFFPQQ
ABHD4 inh – ABHD4 (mouse) inhibition, primary FP screen; inhibition, % at 8.92 µM; Q8VD66; AID 720543; purified mABHD4, FP-Rh probe fluorescence polarization; hit rate 0.54% among 370,000;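 active = inhibition exceeding the mean over every tested compound plus 3 SD, cut at about 30% in these data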;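 note: 0% = plate median of compound wells and 100% = S159A mutant with DMSO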
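Doses – 8.92 µM, single dose · Material – wild-type mouse ABHD4 protein · Replication – single well per compound (singlicate) · Measure – percent inhibition of probe binding, normalized to plate controls · Schedule – 45 min compound pre-incubation plus 60 min probe step, 25 °C · Detection – fluorescence polarization with parallel and perpendicular emission, 525/598 nm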
SIAE primary – blocks human sialic acid acetylesterase. SIAE FP-Rh probe binding, fluorescence polarization. hit rate 0.69% among 370,000. inhibition, % at 9.66 µM. Q9HAT2. AID 1053197;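 active = inhibition above a cutoff: mean of compounds within the control limits plus 3 SD of those, cut at about 17% in these data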;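 note: 0% = plate median of compound wells and 100% = probe without SIAE protein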
DDE Tn7 FP inh – disrupts Tn7 cyclic peptide binding to fibrin D-Dimer-E complex | P02675 | FP displacement of FITC-Tn7 peptide from fibrin DD(E); 0% = median of compound wells per plate | inhibition, % at 8.3 µM | hit rate 0.13% among 370,000 | AID 720508;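 active = inhibition above the mean of compounds falling within the control limits plus 3 SD of them, cut at about 14% in these data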;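 note: 0% = plate median of compound wells and 100% = 10 µM Aha-Tn7 peptide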
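Assay system: Human fibrin DD(E) protein | Medium: Tris buffer with calcium and detergent, pH 7.8 | Reagent: 0.1 µM fluorescent Tn7 | Compound dosing: Single point at 8.3 µM | Times: 10 min preincubation, 3 h with tracer, room temperature | Detection: Fluorescence polarization of the labelled Tn7 tracer | Controls: Aha-Tn7 high control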
TCR-CD3 inh – human TCR-CD3 binding inhibition; hit rate 0.37% among 360,000; TAMRA-labeled TCR probe fluorescence, biochemical; AID 651800; inhibition, % at 9.4 µM; in the data active = inhibition above about 19%;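 note: recombinant mutant TCR 2C K166C tagged with TAMRA read by polarization; 0% = receptor in buffer alone and 100% = receptor with positive control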
HTRA1 inhibitor – HTRA1 (human) protease inhibition. Q92743. recombinant HTRA1, FP-rhodamine activity-based probe, fluorescence polarization. inhibition, % at 5.96 µM. hit rate 0.5% among 340,000; in the data active = inhibition above about 36%;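 note: 0% = enzyme with DMSO and 100% = wells lacking enzyme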
SIAE inh conf – confirmation of human SIAE inhibitors | hit rate 13% among 2,300 | AID 1117263 | inhibition, % at 9.66 µM | shares compounds with SIAE primary | SIAE FP-Rh activity-based probe, fluorescence polarization;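 active = mean inhibition of the replicates above the hit cutoff set in the primary screen, cut at about 17% in these data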;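 note: 0% = SIAE with DMSO and probe and 100% = probe without SIAE; inhibitors lower polarization as more probe stays unbound to SIAE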
* marks the source's active call; other numbers are inactive results.

`O=Nc1c(O)[nH]c2ccc(F)cc12` gave DDE Tn6 FP inh -1.6, ABHD4 inh 11.6, SIAE primary 22.6*, DDE Tn7 FP inh -1.9, TCR-CD3 inh -1.6, HTRA1 inhibitor 15.3 and SIAE inh conf 21.9*.
`CCOc1ccc(NC(=O)Nc2cc(-c3ccccc3)sc2C(=O)OC)cc1` gave DDE Tn6 FP inh 0.6, ABHD4 inh 2.9, SIAE primary 29.0*, DDE Tn7 FP inh -6.1, TCR-CD3 inh 8.0, HTRA1 inhibitor -0.2 and SIAE inh conf -4.7.
`O=C(NC1CCCCN(Cc2ccc(Cl)cc2)C1=O)c1cccs1` (configuration not stated) gave DDE Tn6 FP inh -1.7, ABHD4 inh 1.5, SIAE primary -2.3 and DDE Tn7 FP inh 1.7.
Screening Cc1ccc(C(=O)OCc2nc3ccsc3c(=O)[nH]2)o1 returned DDE Tn6 FP inh -0.5, ABHD4 inh 3.3, SIAE primary 4.3, DDE Tn7 FP inh 5.9, TCR-CD3 inh 0.9 and HTRA1 inhibitor -1.1.
Cc1cc([N+](=O)[O-])nn1Cc1ccc(C(=O)N/N=C/c2ccc(O)cc2O)cc1 was read as DDE Tn6 FP inh 3.5, ABHD4 inh 12.2, SIAE primary 19.1*, DDE Tn7 FP inh 5.1, TCR-CD3 inh 10.4, HTRA1 inhibitor 11.1 and SIAE inh conf 5.3.
For Cc1cc(N2CC(C(=O)NCc3cccs3)CC2=O)ccc1C(C)C (configuration not stated) the results were DDE Tn6 FP inh -3.8, ABHD4 inh 0.4, SIAE primary 18.0*, DDE Tn7 FP inh -1.6, TCR-CD3 inh 5.3, HTRA1 inhibitor -2.2 and SIAE inh conf 2.1.
Screening O=C(CSc1ccc(-c2ccco2)nn1)Nc1ccc(F)cc1F returned DDE Tn6 FP inh -5.8, ABHD4 inh 22.2, SIAE primary 18.8*, DDE Tn7 FP inh -1.5, TCR-CD3 inh -1.7, HTRA1 inhibitor 3.9 and SIAE inh conf 2.1.
CC(=O)N1CCN(C2c3cccc4cccc(c34)C2NS(=O)(=O)c2ccccc2)CC1 (configuration not stated) was read as DDE Tn6 FP inh 1.9, ABHD4 inh -3.6, SIAE primary 24.4*, DDE Tn7 FP inh 4.3, TCR-CD3 inh -1.6, HTRA1 inhibitor 3.3 and SIAE inh conf -2.5.
Screening NNC(=O)CC1=NNC(=O)C1 returned DDE Tn6 FP inh -2.1, ABHD4 inh -1.3, SIAE primary 19.1*, DDE Tn7 FP inh 0.9, TCR-CD3 inh -4.3, HTRA1 inhibitor 3.7 and SIAE inh conf 0.4.
`Cc1cc(C)cc(N(CC(=O)NC2CCC(C)CC2)S(=O)(=O)c2cccs2)c1` (configuration not stated) gave DDE Tn6 FP inh -3.5, ABHD4 inh 18.8, SIAE primary 0.7 and DDE Tn7 FP inh -4.3.
Screening COc1cc(NC(=O)c2cccs2)c(OC)cc1NC(=O)Cc1ccccc1 returned DDE Tn6 FP inh -1.1, ABHD4 inh 2.1, SIAE primary 18.8*, DDE Tn7 FP inh 5.0, TCR-CD3 inh -6.1, HTRA1 inhibitor -0.9 and SIAE inh conf 0.1.
For CC(NCc1ccco1)C(=O)N1CCOCC1 (configuration not stated) the results were DDE Tn6 FP inh 0.1, ABHD4 inh -0.6, SIAE primary -4.4 and DDE Tn7 FP inh -2.5.
O=C(Nc1ccc(Cl)cc1)N1CCN(Cc2nc3ccccc3c(=O)[nH]2)CC1 was read as DDE Tn6 FP inh 3.8, ABHD4 inh 1.3, SIAE primary 0.2 and DDE Tn7 FP inh -1.5.
`Cc1nc2cc(NC(=O)N3CCN(c4ccccn4)CC3)ccc2o1` gave DDE Tn6 FP inh -3.3, ABHD4 inh 0.9, SIAE primary 0.9, DDE Tn7 FP inh 5.3, TCR-CD3 inh -1.2 and HTRA1 inhibitor -4.7.
`OC(c1ccc(F)c(F)c1)c1nc(-c2ccncc2)cs1` (configuration not stated) gave DDE Tn6 FP inh -0.5, ABHD4 inh -5.7, SIAE primary -3.4, DDE Tn7 FP inh -2.9 and TCR-CD3 inh 1.8.
For CC(=O)Nc1ccc(N2C(C(C)=O)=NN(c3ccc(Cl)cc3)C2c2sccc2C)cc1 (configuration not stated) the results were DDE Tn6 FP inh 4.5, ABHD4 inh -8.2, SIAE primary 21.3*, DDE Tn7 FP inh 2.2, TCR-CD3 inh 3.4, HTRA1 inhibitor -5.7 and SIAE inh conf 5.0.
For Cc1ccccc1CSc1nnnn1-c1ccc(C(N)=O)cc1 the results were DDE Tn6 FP inh -0.2, ABHD4 inh -6.1, SIAE primary 2.9, DDE Tn7 FP inh 1.9, TCR-CD3 inh -15.6 and HTRA1 inhibitor 2.1.
For COC(=O)C1CN(Cc2cn(Cc3ccc(OC)cc3)nn2)CCS(=O)(=O)N1Cc1ccc(OC)cc1 (configuration not stated) the results were DDE Tn6 FP inh -7.2, ABHD4 inh 3.3, SIAE primary 0.8 and DDE Tn7 FP inh -2.6.
For c1ccc(CNC2CCC23CCC(c2ccccc2)CC3)cc1 (configuration not stated) the results were DDE Tn6 FP inh -5.8, ABHD4 inh 4.2, SIAE primary 2.2 and DDE Tn7 FP inh 5.3.
For CC(C)(C)c1ccccc1NC(=O)COC(=O)CN1C(=O)NC2(CCCC2)C1=O the results were DDE Tn6 FP inh -2.1, ABHD4 inh 1.0, SIAE primary 21.1*, DDE Tn7 FP inh -5.2, TCR-CD3 inh 6.9, HTRA1 inhibitor 5.3 and SIAE inh conf 4.1.
`Cc1ccccc1NS(=O)(=O)c1ccc(C(=O)N2CCN(S(=O)(=O)c3ccccc3)CC2)cc1` gave DDE Tn6 FP inh 4.3, ABHD4 inh 2.7, SIAE primary 18.8*, DDE Tn7 FP inh 3.6, TCR-CD3 inh 3.6, HTRA1 inhibitor 0.1 and SIAE inh conf -7.4.
Screening CC(=O)NC(C)c1cc(Cl)c2ccccc2c1O (configuration not stated) returned DDE Tn6 FP inh -5.4, ABHD4 inh 0.2, SIAE primary 5.8, DDE Tn7 FP inh 4.7, TCR-CD3 inh 2.1 and HTRA1 inhibitor -0.7.
Screening Cc1ccc(C(=O)N2NC(c3ccc(F)cc3)C3C(=O)N(c4ccc(C)cc4)C(=O)C32)cc1 (configuration not stated) returned DDE Tn6 FP inh 4.2, ABHD4 inh 0.9, SIAE primary 1.9, DDE Tn7 FP inh 2.2, TCR-CD3 inh 0.7 and HTRA1 inhibitor -11.7.
Screening C[C@H](CO)N1C[C@H](C)[C@@H](CN(C)S(=O)(=O)c2ccc(F)cc2)Oc2ccc(NC(=O)Nc3ccccc3)cc2C1=O returned DDE Tn6 FP inh 4.1, ABHD4 inh -15.1, SIAE primary -8.8, DDE Tn7 FP inh 1.6, TCR-CD3 inh 2.3 and HTRA1 inhibitor -20.6.
Screening CCc1ccccc1NC(=O)CN(C)C(=O)CSc1nn(-c2ccc(F)cc2)c(=S)s1 returned DDE Tn6 FP inh 5.6, ABHD4 inh -11.4, SIAE primary 18.0*, DDE Tn7 FP inh 7.0, TCR-CD3 inh -0.8, HTRA1 inhibitor -8.5 and SIAE inh conf 0.3.
CC(C)(C)OC(=O)N1CCC(N[C@@H](Cc2ccccc2)C(=O)NCCc2c[nH]c3ccccc23)(C(=O)NC2CCCCC2)CC1 was read as DDE Tn6 FP inh 1.8, ABHD4 inh -1.9, SIAE primary 3.1 and DDE Tn7 FP inh -3.7.
